Laboratory results from ChEMBL document CHEMBL4041486, “Vobasinyl-Iboga Alkaloids from Tabernaemontana elegans: Cell Cycle Arrest and Apoptosis-Inducing Activity in HCT116 Colon Cancer Cells” (J Nat Prod, 2016).
pIC50: −log10 of the molar value.

Assays:
HCT-116 [1] = assay: Growth inhibition of human HCT116 cells after 72 hrs by MTS assay; format: functional, cell-based; details: HCT-116, 72 h
Summary of the method: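 HCT116 grown in McCoy's 5A, 10% FBS, 37 °C, 5% CO2; 5000 cells/well; compound in DMSO added 24 h after plating, 72 h exposure. Viability by MTS/PMS reduction to formazan, absorbance 490 nm. IC50 with 95% CI by curve fit; at least three independent experiments.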

HepG2 = assay: Growth inhibition of human HepG2 cells after 72 hrs by MTS assay; format: functional, cell-based; details: HepG2, 72 h
Summary of the method: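 HepG2 grown in DMEM with 10% FBS and 1% nonessential amino acids; 5000 cells/well; medium replaced with DMSO-dissolved compound 24 h post-seeding, 72 h exposure. MTS formazan absorbance read at 490 nm. IC50 derived with 95% CI; at least three independent experiments.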

HCT-116 [2] = assay: Cell cycle arrest in human HCT116 cells assessed as accumulation at G1 phase at antiproliferative IC50 after 24 hrs by propidium iodide staining based flow cytometry (reference value: 31%); format: functional
HCT-116 [3] = assay: Cell cycle arrest in human HCT116 cells assessed as accumulation at S phase at antiproliferative IC50 after 24 hrs by propidium iodide staining based flow cytometry (reference value: 38.8%); format: functional
HCT-116 [4] = assay: Cell cycle arrest in human HCT116 cells assessed as accumulation at G2/M phase at antiproliferative IC50 after 24 hrs by propidium iodide staining based flow cytometry (reference value: 30.2%); format: functional
HCT-116 [5] = assay: Cell cycle arrest in human HCT116 cells assessed as accumulation at G1 phase at 2 times antiproliferative IC50 after 24 hrs by propidium iodide staining based flow cytometry (reference value: 31%); format: functional
HCT-116 [6] = assay: Cell cycle arrest in human HCT116 cells assessed as accumulation at S phase at 2 times antiproliferative IC50 after 24 hrs by propidium iodide staining based flow cytometry (reference value: 38.8%); format: functional
HCT-116 [7] = assay: Cell cycle arrest in human HCT116 cells assessed as accumulation at G2/M phase at 2 times antiproliferative IC50 after 24 hrs by propidium iodide staining based flow cytometry (reference value: 30.2%); format: functional
HCT-116 [8] = assay: Cytotoxicity against human HCT116 cells assessed as cell death at antiproliferative IC50 after 72 hrs by LDH release assay relative to control; format: functional
Summary of the method: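 HCT116 cells grown in McCoy's 5A with 10% FBS at 37 °C, 5% CO2, and treated 24 h after plating for 72 h with compound or DMSO vehicle. Supernatants were spun at 250g for 2 min, and attached cells were lysed. LDH reagent was added for 15 min at room temperature in the dark, and absorbance was read at 490/620 nm. Release = supernatant/(supernatant + lysate) LDH, fold over DMSO; mean ± SEM, ≥3 experiments.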

HCT-116 [9] = assay: Induction of apoptosis in human HCT116 cells assessed as apoptotic nuclei at antiproliferative IC50 after 24 hrs by Hoechst 33258 staining based fluorescence microscopic method (reference value: <2%); format: functional
Summary of the method: (§1)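 HCT116 seeded 150 000 cells per 35 mm dish; treated 24 h, fixed in 4% paraformaldehyde in PBS pH 7.4, 10 min 25 °C, stained Hoechst 33258 5 μg/mL, 5 min. Fluorescence microscopy; condensed or fragmented chromatin scored apoptotic; three random fields of about 100 nuclei per sample; percent apoptotic nuclei, mean ± SEM, ≥3 experiments.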

HCT-116 [10] = assay: Induction of apoptosis in human HCT116 cells assessed as apoptotic nuclei at 2 times antiproliferative IC50 after 24 hrs by Hoechst 33258 staining based fluorescence microscopic method (reference value: <2%); format: functional; summary of the method: as §1
HCT-116 [11] = assay: Induction of apoptosis in human HCT116 cells assessed as caspase-3/7 activation at antiproliferative IC50 after 24 hrs by Caspase-Glo assay relative to DMSO control; format: functional
Summary of the method: (§2)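 HCT116 at 5000 cells/well exposed 24 h. Caspase-Glo 3/7 reagent (DEVD-aminoluciferin substrate) 75 μL/well, 30 min room temperature for lysis and signal build-up; luminescence read. Activity expressed as fold of the reference treatment (DMSO vehicle or 5-FU); mean ± SEM, at least three experiments.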

HCT-116 [12] = assay: Induction of apoptosis in human HCT116 cells assessed as caspase-3/7 activation at antiproliferative IC50 after 24 hrs by Caspase-Glo assay relative to 5-fluorouracil; format: functional; summary of the method: as §2

SMILES	pIC50 (HCT-116 [1])	pIC50 (HepG2)	Activity (HCT-116 [2])	Activity (HCT-116 [3]) [%]	Activity (HCT-116 [4])	Activity (HCT-116 [5])	Activity (HCT-116 [6]) [%]	Activity (HCT-116 [7])	fold change (FC) (HCT-116 [8])	Activity (HCT-116 [9]) [%]	Activity (HCT-116 [10]) [%]	fold change (FC) (HCT-116 [11])	fold change (FC) (HCT-116 [12])
CC[C@H]1CN(C)[C@H]2Cc3c([nH]c4ccccc34)[C@H](c3c(OC)ccc4c5c([nH]c34)C3(C(=O)OC)C[C@@H]4C[C@H]([C@H](C)O)[C@@H]3N(CC5)C4)C[C@@H]1C2C(=O)OC (stereo partly drawn)	5.08	< 5.00	42.3 - 49%	39.3	18.5%	55 - 65%	19.3	15.7%	2.5 - 2.8	11	13	1.6 - 5.2	1.5 - 3.7
CC[C@H]1CN(C)[C@H]2Cc3c([nH]c4ccccc34)[C@H](c3c(OC)ccc4c5c([nH]c34)C3(C(=O)OC)CC4C[C@H](CC)[C@@H]3N(CC5)C4=O)C[C@@H]1C2C(=O)OC (stereo partly drawn)	< 5.00	< 5.00	41.7 - 46%	36.5	21.8%	62 - 67.2%	15.9	16.9%	2.5 - 2.8	16	25	1.6 - 5.2	1.5 - 3.7
CC[C@H]1CN(C)[C@H]2Cc3c([nH]c4ccccc34)[C@H](c3cc4c5c([nH]c4cc3OC)C3(C(=O)OC)CC4C[C@H](CC)[C@@H]3N(CC5)C4=O)C[C@@H]1C2C(=O)OC (stereo partly drawn)	5.06	< 5.00	34.4%	39.4	26.2 - 32%	32%	17.5	44 - 50.5%	2.5 - 2.8	16	37	1.6 - 5.2	1.5 - 3.7
CC[C@H]1CN(C)[C@H]2Cc3c([nH]c4ccccc34)[C@H](c3cc4c5c([nH]c4cc3OC)C3(C(=O)OC)C[C@@H]4C[C@H](CC)[C@@H]3N(CC5)C4)C[C@@H]1C2C(=O)OC (stereo partly drawn)	5.07	< 5.00	2.39%	21.9	75.7 - 77%	27.7%	28.5	43.8 - 47%	2.5 - 2.8	31	40	1.6 - 5.2	1.5 - 3.7
O=c1[nH]cc(F)c(=O)[nH]1 [FLUOROURACIL]	5.60	< 5.00	21.3%	78.7	0%	39.8%	55.7	4.48%	2.2 - 2.5	–	–	–	–
CC[C@@H]1CN(C)[C@H]2Cc3c([nH]c4ccccc34)[C@H](c3c(OC)ccc4c5c([nH]c34)C3(C(=O)OC)C[C@@H]4C[C@H](CC)[C@@H]3N(CC5)C4)C[C@@H]1C2C(=O)OC (stereo partly drawn)	< 5.00	< 5.00	–	–	–	–	–	–	–	–	–	–	–
